Measurements taken from the EternaBench riboswitch data.

Test system: MS2 coat protein
Assay: apparent Kd, MS2 coat protein; higher = weaker binding; RNA-MaP array; FMN 200 µM where present
Method in brief: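 The titrant was SNAP-549-labelled MS2 coat protein, run from 0.7 or 1.5 nM in doubling steps to 3 µM. It was applied to designs transcribed by stalled E. coli RNA polymerase on Illumina sequencing-chip clusters, without ligand first and then with constant ligand, in 100 mM Tris-HCl pH 7.5, 80 mM KCl, 4 mM MgCl2, BSA, DTT, yeast tRNA and Tween-20. The apparent Kd is the median of filtered per-cluster binding-curve fits, with green signal normalised to red-channel RNA signal and control-cluster median Fmax.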

[1] = designed as: ON switch for flavin mononucleotide, no ligand
[2] = ligand present: flavin mononucleotide, designed as: ON switch for flavin mononucleotide
[3] = designed as: OFF switch for flavin mononucleotide, no ligand
[4] = ligand present: flavin mononucleotide, designed as: OFF switch for flavin mononucleotide

Sequence	apparent Kd [1] [nM]	apparent Kd [2] [nM]	apparent Kd [3] [nM]	apparent Kd [4] [nM]
GUAGCUAUCGGAGGAUAUUCAUACCGGAAACGGACAUGAGGAUCACCCAUGUAGCGAAAGCCUUGGGAGAAGGCCGAUAGCUAC	919	103		
AAACACGGACAUGAGGAUCACCCAUGUGGCGAAAGCCUUGGGAGAAGGCAGUAUGCAAAGCAUUCUGAGGAUAUUCAUACCGUG	926	68.9		
AACCUAGUCAUAGGAUAUACAGGCAAAGCCAAAGUAGAAGGAUGACACAUGAGGAUCACCCAUGUGGUCCUUGAACAAAAUAAC			27	196
GCGUGAUUGUAGAAGGUACAUGAAAAUAUUUAAUACCUCAAGUAACAUGAGGAUCACCCAUGUAGUAAGGAUAUACAUAUACGC	95	56.8		
GCCUGCUGGCGAGGAUAUUCUGUGCGGUUCCGGCUCGUGUCUGUUACAUGAGGAUCACCCAUGUAGGAGAAGGUGUCUGUGGCC			4.75	5.01
UUAUUGUAUGUAGGAUAUGCAUAUUAUUAUUAUGCAGAAGGACAUGAGGAUCACCCAUGUAUAUUAUUAUUAUAUAUUAUAUAU			32.3	60.9
GUGCCUUGGGAGAAGGCCGAUAGCAAAGCUAUCGGAGGAUAUUCAUACCGGAAACGGACAUGAGGAUCACCCAUGUGGCACAAA	1280	51.7		
GAUCCUUCUGUUAGGAUAUGCUUUGGGCUUCCGCUGCAGAAGGAACAUGAGGAUCACCCAUGUCCGAUGCCGUC			74	89.4
ACAGAUGCUGACAUGAGGAUCACCCAUGUUAGAUUGUUAUGUCAGGAUAUUAUCUGGCAACCAGAUGAGAAGGGACCAUCUGUG	16.5	7.33		
AUCAGCUCGUCAGGAUAUACGUCCCUGCGUCAGCAGUGUGGUAAGAUCACAUGAGGAUCACCCAUGUAGAAGGGACGAGCUGAU			22.9	312
GACAAGGGAGGAUAUGCACAAGGGAUAUCUGACAUGCCGUUACAUGAGGAUCACCCAUGUAGAAGGCCCGAAUA			13.7	35.3
GCGAUUUUGUAAGGAUAUACACCAGUUUUAAGUGUAGAAGGUACUUACAUGAGGAUCACCCAUGUAUAAAUGUAUAAUAGUCGC	6.92	6.87		
AUUGUUAAGUUAGGAUAUAGUAAAAUAAUUUAAUUAGAAGGAGCUCACAUGAGGAUCACCCAUGUAAGAGGAUCACCCAUGUAU			23.5	18.9
CCAUAAAAGAUCCAAAAUUACAACAUGAGGAUCACCCAUGUGCAGGAUAUCGUGCCAGUGAUGUACGAGAAGGGCAGACACUGC			356	400
GUGCGCGGCUAGGAUAUUGUGGGUUUUUGUCUGCGAGAAGGUGCCACAUGAGGAUCACCCAUGUGGUGUUGCUC			24.1	30
GUGUACCGAGGAUAUGCUGGAAUCUAGCGAAGCUAGGUUCCACAUGAGGAUCACCCAUGUAGAAGGUGGUACAC			79.9	25.7
AGUUACAUGUAAGGAUAUACUAGCGAUAAGCUAGUAGAAGGUACUGUCUAUUGUAUCACUAUUAUACAUGAGGAUCACCCAUGU	7.56	6.36		
GGACAUGGGAAACCACAUGGAGAUAAGGAUAUAUAGAUGACAUGAGGAUCACCCAUGUAUGGCGAAUAGAAGGUAUGAGUGUGA	153	16.2		
AAUGAGACCGCAGGAUAUCCACAUGAGGAUCACCCAUGUUCUCAGACCGGAAGCACGAUCUGCGAGGAGAAGGGCGACCUCAUA	716	53.1		
GAAAACAGAGGAUAUACAUAAGCUAGACGAAAGUCUAGCAAACAUGAGGAUCACCCAUGUAGAAGGCUGAAGAA			37.6	36.3
CUCAAACAUGAGGAUCACCCAUGUGUUGUCAUGGGAGGAUAUCUAAGUUCGUUGUAGUCGGGAGAAGGCCUAUGUC	134	47.2		
GAUCCUUCUGUUAGGAUAUGCUUUGGGCUUUCGCAGCAGAAGGAACAUGAGGAUCACCCAUGUCCGAUGCCGUC			77.5	81.3
UAUCGGAGCAGAGGAUAUUACAUGAGGAUCACCCAUGUAUGAACCAAUAGCUGGAAACAGCAAUGUAAGAAGGCUGCUCCGACA			11.9	163
GGACGGUUAGUGAGGAUAUGCUCUACCUCGGUAGAGCAGAAGGCACAUGAGGAUCACCCAUGUGAAAACUGUUC			16.6	21.2
AAAAACGUAGGAUAUACAUGAAAAAAAAAAAAAAAAAAAAGACAUGAGGAUCACCCAUGUAGAAGGGCGAAAAA			115	104
AUAUCUUAUGAGAAGGCGAUCAUGAAACAUGAUCGAGGAUAUCAUGUAAACAUGAGGAUCACCCAUGUAUGGGUAUUAUGGUAU	89.4	57		
AACGGGUGGGUAGGAUAUGGCUAUGUCUCAUUGCUAGAAGGACCAGCUACUACAUGAGGAUCACCCAUGUCGUAGUGCACCCAG	20.5	6.04		
GUGAGGUCAGGAUAUGCAUGGCGGGACUUGCGUCGUGGCGUGGAGAAGGGACAUGAGGAUCACCCAUGUGGAGA			73	63.1

Sequence	apparent Kd [1] [nM]	apparent Kd [2] [nM]	apparent Kd [3] [nM]	apparent Kd [4] [nM]
UACAUGAGGAUCACCCAUGUUUUGUCGUGUAUGGUAUUUAUCUAGGAUAUCAUUCUAUUUAGUUAUGAGAAGGAGAAUAUUAAU			28.1	27.4
ACAUCGACAGGAUAUACGUGAGUGGAAAAAGUGUAUCCACUACAUGAGGAUCACCCAUGUAGAAGGGUCGAUGA			18.5	19.8
AGUCGGAGCAGAGGAUAUAUACAUGAGGAUCACCCAUGUGAAUGAAUAAGCUGGAAACAGCAUGUAUAGAAGGCUGCUCCGACA			352	603
GGUACCAUCACAGGAUAUGCUUUCCUUUGGAAAGCAGAAGGGUGUAACAUGAGGAUCACCCAUGUGGUGCCAGGGCGUGAGCCC	184	13		
GGUUCCUUCACAGGAUAUGCUAUCCUUUGGGUAGCAGAAGGGUGAUACAUGAGGAUCACCCAUGUGGAGCCAGGGCGUGAGCCC	1260	428		
AUCUUUAAGAUAGGAUAUAGUAUGAUGGUUUAAUUAGAAGGAUCUCACAUGAGGAUCACCCAUGUAAUAGGAUUACCCAUGUAU			46.1	31.7
AAUUAACAUGAGGAUCACCCAUGUGAGGAUAUGGUAUUACUUGGACAGCUAUGAUCUACCAGAAGGCACAUAUA			28.7	49.4
CAGCAAGUCACAGGAUAUGGUGAUGUACAUGAGGAUCACCCAUGUCCGUCUUCUCUCACAAGAUGCCAGAAGGGUGACUUCCGG	950	135		
AUUGCUAGCGCAGGAUAUGAUGCGAAAAUUGCGUCAGAAGGGUGUAAUCUCUCAUUGCGGGAGGACAUGAGGAUCACCCAUGUC	142	87		
UUAUUUUUACAGAAGGUUUAAUAAUAUGUAUGAGAAGGAUAUGUAACAUGAGGAUCACCCAUGUUUUAUUUAUAUGAGGUUCAU			10.8	9.27
GUCAGCUCGUGAGGAUAUACAACACUGCUUCGGCAGUGUCUUAAGAUCACAUGAGGAUCACCCAUGUAGAAGGCACGAGCUGAU			8.98	168
AAAAAAAAAACUCAGGAUAUAGAUUGUAGAACAUGAGGAUCACCCAUGUAGUGAAAGAAGAGAGACUAGAAGGGAGUAAAAAAAAA	85.7	74.7		
CGUAGGAUCCAGAAGGCAUGAACAUGAGGAUCACCCAUGUGAAAAGACAUGAGGAUAUGGAUCCUACGAAAAGUGCGAAAGCAC	5.53	5.47		
UAGUAUAAGGGCAUUAAACAUGAGGAUCACCCAUGUACGAUAGAGGAUAUGCAUUUCAGUUUAGAGUAGAAGGUUAGAGAAUUG			39.5	41.6
CAGUACUGAGGAUAUACAUGAGGAUCACCCAUGUGUUGCAGCUAGGAAACUAGCAAAAGUAGAAGGCAGUACUG			10.7	21
GUCCUACAUGAGGAUCACCCAUGUGAGGAUAUGGAUUCGCUGGCCGUAGCCAGUGGAUCCAGAAGGCGCAUGAU			26.9	82.8
UCAUUAUAAAUCCAUCAUAACUACAUGAGGAUCACCCAUGUGCAGGAUAUCGAUAAUUUAACUAACGAGAAGGGCAUUUACAGA			37.6	139
UUAAAUCAUGUAGGAUAUGCAUGGCGAAGCUACGCAGAAGGACAUGAGGAUCACCCAUGUUCAAGCGUCUGAGUACAGAUGCAA			20.9	102
UCAUGAUAUGUAGGAUAUCACAUUUAUUGAUUAAUAUAUGAAUAUAGAAUUUGAGAAGGACAUUUACAUGAGGAUCACCCAUGU			15.8	16.7
AACUCACAUGAGGAUCACCCAUGUGAGGAUAUGAUACUAUGUACUUCGGUACAUAGUAUCAGAAGGCAUGUGGG			50.5	28.1
GAGAUUUUGUAAGGAUAUACUCUGUGAUGAAGAGUAGAAGGUACUUACAUGAGGAUCACCCAUGUUUAACGAGAUACUAAUCGU	57	23.3		
GAUUAACAUGAGGAUCACCCAUGUGAGGAUAUGGAAUGGCUCAUUGUCUGAUUUCCGUCUAGAAGGCACAUCUU			46.7	45
AAUAACAGAGGAUAUACUAUUUUAUGUGUUUGUUAUUUUGAACAUGAGGAUCACCCAUGUAGAAGGCUGAAUGA			27.7	28
UCAUACAUUCGAGGAUAUCGGUGAUUAAUUUUACGAGAAGGCGAUAUAAGAUUUAAUUUUUAAGACAUGAGGAUCACCCAUGUA	30.7	29.6		
CACGUACAUGAGGAUCACCCAUGUUAGGAUAUGUUUACCGGAAGGCAUUCUUGGGUAAACAGAAGGGACGAAAC			22.5	31.8
AGAAUAAACCAGAAGGCCGAGAUACAUGAGGAUCACCCAUGUAUACUUUGGAGGAUAUGGAUGAUUCAAGUGCGUUUCGUAGCA	3.98	3.36		
AUAAUGUGAGGAUAUCAGUCGACUAGCUGCGGCUAGUCGACUGAGAAGGCACAUGAGGAUCACCCAUGUAGAUC			978	47.7
